The text below walks through data of ChEMBL document CHEMBL4725387, “Synthesis and pharmacological evaluation of piperidine (piperazine)-amide substituted derivatives as multi-target antipsychotics” (Bioorg Med Chem Lett, 2020).

pIC50, pKi: −log10 of the molar value. Active and inactive are the calls of the source. No cut-off for these calls is given here.

Data set [1] is described as follows: AUC (0 to infinity) in rat at 3 mg/kg, iv. The data set is classed as ADME, organism-based. Set-up: route intravenous, time infinity, dose 3 mg/kg. Conditions: in vivo. The method, boiled down:
(§1)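 Male rats, n = 6 per group, given a single intravenous dose of 3 mg/kg. PK parameters taken from serum concentration–time profiles: t1/2, AUC0-t, AUC0-∞, clearance.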

Data set [2] is described as follows: […] in rat at 3 mg/kg, iv. The class given is ADME, organism-based. Conditions: in vivo. In outline: as §1
A further data set concerns the target D(2) dopamine receptor (Homo sapiens, UniProt P14416). Nature of the data set: Binding affinity to D2 receptor (unknown origin). The method, boiled down: (§2)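 Radioligand displacement binding. Ki is the mean ± SEM of three experiments.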
Data set [3] has as its system Rattus norvegicus. Nature of the data set: Memory enhancement effect in rat assessed as increase in total exploratory time for novel objects at 0.1 to 0.3 mg/kg, po administered 1 hr prior to acquisition trial and measured after 24 hrs by novel object recognition test. The data set is classed as functional, organism-based. Conditions: dose mg/kg 0.1-0.3, time 25.0 hrs.

In data set [4] the target is Voltage-gated inwardly rectifying potassium channel KCNH2 (Homo sapiens, UniProt Q12809). Briefly: Inhibition of human ERG by patch-clamp method. Background: Patch clamp records ionic current or voltage across a cell membrane.
In data set [5] the target is T1, Alpha-2A adrenergic receptor (Homo sapiens, UniProt P08913).
T1 sequence (P08913 whole entry): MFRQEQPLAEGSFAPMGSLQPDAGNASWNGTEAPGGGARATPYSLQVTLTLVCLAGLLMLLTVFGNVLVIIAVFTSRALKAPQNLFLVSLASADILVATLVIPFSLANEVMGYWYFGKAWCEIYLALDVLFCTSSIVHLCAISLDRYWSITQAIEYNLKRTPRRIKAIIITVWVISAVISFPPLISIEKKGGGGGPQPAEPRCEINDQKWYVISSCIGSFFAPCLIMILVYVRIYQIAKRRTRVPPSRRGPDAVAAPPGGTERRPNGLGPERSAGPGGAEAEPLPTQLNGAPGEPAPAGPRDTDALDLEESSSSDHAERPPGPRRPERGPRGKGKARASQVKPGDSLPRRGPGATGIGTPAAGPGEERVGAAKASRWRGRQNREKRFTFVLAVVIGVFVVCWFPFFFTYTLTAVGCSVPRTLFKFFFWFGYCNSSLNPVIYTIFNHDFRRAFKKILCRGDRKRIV
Nature of the data set: Binding affinity to alpha2 adrenergic receptor (unknown origin). The method, boiled down: as §2

The target in data set [6] is 5-hydroxytryptamine receptor 6 (Homo sapiens, UniProt P50406). Nature of the data set: Binding affinity to 5HT6 receptor (unknown origin). In outline: as §2
For data set [7], the system named is Mus musculus. Briefly: Antipsychotic activity in po dosed mouse assessed as reduction in MK-801-induced hyperlocomotor activity. The class given is functional. In outline:
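Mice hyperactivity induced by MK-801 0.3 mg/kg sc, locomotor activity recorded. Oral dosing at 0.01–1.0 mg/kg (five doses) in 30% PEG 400. ED50 reported with 95% confidence limits.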

Data set [8] can be described thus: Oral bioavailability in rat at 10 mg/kg. Conditions: in vivo. The data set is classed as ADME, organism-based. The method, boiled down: (§3)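 Male rats, n = 6 per group, given a single oral dose of 10 mg/kg. PK parameters taken from serum concentration–time profiles: Cmax, Tmax, t1/2, AUC0-t, AUC0-∞, CL/F, F%.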
The target in data set [9] is T2, 5-hydroxytryptamine receptor 1A (Homo sapiens, UniProt P08908).
T2 sequence (P08908 whole entry): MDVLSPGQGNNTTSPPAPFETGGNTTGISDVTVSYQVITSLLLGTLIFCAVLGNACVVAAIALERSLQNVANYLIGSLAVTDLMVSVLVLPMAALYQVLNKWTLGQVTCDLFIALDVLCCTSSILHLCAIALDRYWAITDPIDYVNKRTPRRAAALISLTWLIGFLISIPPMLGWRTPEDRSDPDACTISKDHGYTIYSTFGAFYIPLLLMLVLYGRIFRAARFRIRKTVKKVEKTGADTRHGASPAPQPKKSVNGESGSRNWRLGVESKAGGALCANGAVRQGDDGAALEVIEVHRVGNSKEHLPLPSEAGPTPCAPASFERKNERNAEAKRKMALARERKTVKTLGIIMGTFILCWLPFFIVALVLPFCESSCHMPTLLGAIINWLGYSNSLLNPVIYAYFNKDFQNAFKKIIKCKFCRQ
Briefly: Binding affinity to 5HT1A receptor (unknown origin). The method, boiled down:
as §2

Data set [10] is described as follows: AUC (0 to t) in rat at 10 mg/kg, po. The class given is ADME, organism-based. Set-up: dose 10 mg/kg. Conditions: in vivo. The method, boiled down: as §3
Data set [11] can be described thus: Cmax in rat at 10 mg/kg, po. Set-up: route oral, dose 10 mg/kg. The class given is ADME, organism-based. Conditions: in vivo. In outline: as §3
A short description of data set [12]: Therapeutic index, ratio of ED50 for induction of catalepsy in po dosed mouse to ED50 for antipsychotic activity in po dosed mouse assessed as reduction in MK-801-induced hyperlocomotor activity. The class given is toxicity, organism-based. Conditions: in vivo, read-out: Ratio ED50. The method, boiled down:
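Therapeutic index is the catalepsy ED50 divided by the efficacy ED50 from the apomorphine climbing or MK-801 hyperactivity model. All were oral dosing in mice, vehicle 30% PEG 400.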

Data set [13] deals with 5-hydroxytryptamine receptor 2A (Homo sapiens, UniProt P28223). Nature of the data set: Binding affinity to 5HT2A receptor (unknown origin).
Data set [14] in a line: AUC (0 to t) in rat at 3 mg/kg, iv. The class given is ADME, organism-based. The arrangement: dose 3 mg/kg. Conditions: in vivo. In outline:
as §1

Data set [15] is described as follows: Half life in rat at 3 mg/kg, iv. Conditions: in vivo. The class given is ADME, organism-based. The method, boiled down: as §1
Data set [16] in a line: Tmax in rat at 10 mg/kg, po. The class given is ADME, organism-based. Conditions: in vivo. In outline: as §3
Data set [17] concerns Rattus norvegicus. Briefly: Antipsychotic activity in po dosed rat assessed as suppression in conditioned avoidance response measured after 90 mins by CAR test. The data set is classed as functional. The method, boiled down:
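Rat conditioned avoidance responding tested 90 min after a single oral dose of 0.05, 0.15, 0.45 or 1.35 mg/kg in 30% PEG 400. n = 10 per group. Mean ± SEM, compared with vehicle (P < 0.05). ED50 reported.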

A further data set has as its target Histamine H1 receptor (Homo sapiens, UniProt P35367). Nature of the data set: Binding affinity to H1 receptor (unknown origin). The data set is classed as ADME.
For data set [18], the system named is Mus musculus. Briefly: Antipsychotic activity in po dosed mouse assessed as suppression in DOI-induced head twitching response. The data set is classed as functional. In outline: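 Mouse head twitch induced by DOI 1.0 mg/kg ip. Oral pretreatment at 0.01, 0.03, 0.1, 0.3 and 1.0 mg/kg in 30% PEG 400. ED50 reported with 95% confidence limits.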
Data set [19] is described as follows: AUC (0 to infinity) in rat at 10 mg/kg, po. Set-up: route oral, time infinity, dose 10 mg/kg. Conditions: in vivo. The class given is ADME, organism-based. The method, boiled down:
as §3

The nature of data set [20]: Induction of catalepsy in po dosed mouse by vertical grid and elevated bar test. The class given is organism-based. Conditions: in vivo. In outline: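 Mouse catalepsy scored by vertical grid and elevated bar tests. Oral doses of 1, 5, 15, 45 and 100 mg/kg in 30% PEG 400. ED50 reported with 95% confidence limits.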

5-hydroxytryptamine receptor 2A, sequence (P28223 whole entry): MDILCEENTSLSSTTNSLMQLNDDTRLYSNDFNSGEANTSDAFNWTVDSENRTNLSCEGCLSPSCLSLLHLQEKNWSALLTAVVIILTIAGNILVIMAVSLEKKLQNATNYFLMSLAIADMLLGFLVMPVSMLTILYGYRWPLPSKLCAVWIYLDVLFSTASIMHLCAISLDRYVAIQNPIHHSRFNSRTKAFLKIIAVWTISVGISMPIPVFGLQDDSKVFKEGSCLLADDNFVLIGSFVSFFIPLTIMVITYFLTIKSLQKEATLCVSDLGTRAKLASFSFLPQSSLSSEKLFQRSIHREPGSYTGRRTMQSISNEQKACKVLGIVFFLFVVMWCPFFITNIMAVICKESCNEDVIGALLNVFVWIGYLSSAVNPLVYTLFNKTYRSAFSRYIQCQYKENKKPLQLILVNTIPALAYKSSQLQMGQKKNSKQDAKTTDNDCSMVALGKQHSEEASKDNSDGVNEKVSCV
Voltage-gated inwardly rectifying potassium channel KCNH2, sequence (Q12809 whole entry): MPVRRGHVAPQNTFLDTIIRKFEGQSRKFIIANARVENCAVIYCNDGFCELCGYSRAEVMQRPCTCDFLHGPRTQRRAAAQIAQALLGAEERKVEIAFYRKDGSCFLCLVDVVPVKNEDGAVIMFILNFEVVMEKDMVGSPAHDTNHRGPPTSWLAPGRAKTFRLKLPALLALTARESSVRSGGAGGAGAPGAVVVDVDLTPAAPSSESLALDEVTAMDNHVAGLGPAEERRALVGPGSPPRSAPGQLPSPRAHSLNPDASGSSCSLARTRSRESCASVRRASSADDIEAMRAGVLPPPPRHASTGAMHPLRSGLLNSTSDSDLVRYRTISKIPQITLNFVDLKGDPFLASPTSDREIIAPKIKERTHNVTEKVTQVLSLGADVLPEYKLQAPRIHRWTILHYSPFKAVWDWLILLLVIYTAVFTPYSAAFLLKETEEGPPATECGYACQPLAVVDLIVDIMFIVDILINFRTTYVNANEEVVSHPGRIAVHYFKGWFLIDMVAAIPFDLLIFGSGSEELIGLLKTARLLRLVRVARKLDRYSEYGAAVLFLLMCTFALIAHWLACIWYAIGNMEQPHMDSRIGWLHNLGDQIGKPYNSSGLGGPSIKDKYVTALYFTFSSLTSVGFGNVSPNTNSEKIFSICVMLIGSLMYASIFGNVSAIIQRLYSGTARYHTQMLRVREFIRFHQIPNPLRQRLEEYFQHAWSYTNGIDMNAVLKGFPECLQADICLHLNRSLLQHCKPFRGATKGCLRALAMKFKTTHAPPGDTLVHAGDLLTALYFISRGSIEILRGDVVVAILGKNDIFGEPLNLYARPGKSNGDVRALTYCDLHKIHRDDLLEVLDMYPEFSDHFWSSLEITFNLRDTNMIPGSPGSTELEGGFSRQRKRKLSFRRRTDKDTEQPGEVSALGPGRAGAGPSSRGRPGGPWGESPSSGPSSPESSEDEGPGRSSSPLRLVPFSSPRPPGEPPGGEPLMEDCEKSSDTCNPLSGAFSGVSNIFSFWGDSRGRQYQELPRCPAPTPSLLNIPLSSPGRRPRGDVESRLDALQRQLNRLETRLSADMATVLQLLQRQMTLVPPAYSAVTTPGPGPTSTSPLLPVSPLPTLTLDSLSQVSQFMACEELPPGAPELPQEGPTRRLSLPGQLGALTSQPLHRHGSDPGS
D(2) dopamine receptor, sequence (P14416 whole entry): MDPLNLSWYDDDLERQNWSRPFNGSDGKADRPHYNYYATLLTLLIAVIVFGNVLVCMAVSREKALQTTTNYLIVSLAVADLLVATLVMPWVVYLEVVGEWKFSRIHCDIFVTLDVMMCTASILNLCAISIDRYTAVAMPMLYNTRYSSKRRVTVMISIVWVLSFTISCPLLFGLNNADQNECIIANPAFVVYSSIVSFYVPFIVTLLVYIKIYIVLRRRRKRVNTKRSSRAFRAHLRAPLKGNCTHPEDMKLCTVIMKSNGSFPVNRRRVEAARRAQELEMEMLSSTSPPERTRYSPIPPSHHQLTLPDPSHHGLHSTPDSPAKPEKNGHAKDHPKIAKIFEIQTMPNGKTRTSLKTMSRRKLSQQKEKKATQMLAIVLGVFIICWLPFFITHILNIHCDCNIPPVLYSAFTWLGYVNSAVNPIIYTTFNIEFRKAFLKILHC
5-hydroxytryptamine receptor 6, sequence (P50406 whole entry): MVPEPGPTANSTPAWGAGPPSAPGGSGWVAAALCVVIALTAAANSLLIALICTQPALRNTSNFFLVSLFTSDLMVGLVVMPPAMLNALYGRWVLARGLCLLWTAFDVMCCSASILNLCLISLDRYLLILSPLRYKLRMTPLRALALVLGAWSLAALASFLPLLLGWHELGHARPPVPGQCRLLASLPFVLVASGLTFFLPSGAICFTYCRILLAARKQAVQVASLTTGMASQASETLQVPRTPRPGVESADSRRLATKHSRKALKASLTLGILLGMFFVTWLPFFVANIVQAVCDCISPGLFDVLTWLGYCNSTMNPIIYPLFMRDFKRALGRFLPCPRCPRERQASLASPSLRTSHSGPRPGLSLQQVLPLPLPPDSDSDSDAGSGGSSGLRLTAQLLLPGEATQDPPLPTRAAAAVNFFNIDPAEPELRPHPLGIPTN
Histamine H1 receptor, sequence (P35367 whole entry): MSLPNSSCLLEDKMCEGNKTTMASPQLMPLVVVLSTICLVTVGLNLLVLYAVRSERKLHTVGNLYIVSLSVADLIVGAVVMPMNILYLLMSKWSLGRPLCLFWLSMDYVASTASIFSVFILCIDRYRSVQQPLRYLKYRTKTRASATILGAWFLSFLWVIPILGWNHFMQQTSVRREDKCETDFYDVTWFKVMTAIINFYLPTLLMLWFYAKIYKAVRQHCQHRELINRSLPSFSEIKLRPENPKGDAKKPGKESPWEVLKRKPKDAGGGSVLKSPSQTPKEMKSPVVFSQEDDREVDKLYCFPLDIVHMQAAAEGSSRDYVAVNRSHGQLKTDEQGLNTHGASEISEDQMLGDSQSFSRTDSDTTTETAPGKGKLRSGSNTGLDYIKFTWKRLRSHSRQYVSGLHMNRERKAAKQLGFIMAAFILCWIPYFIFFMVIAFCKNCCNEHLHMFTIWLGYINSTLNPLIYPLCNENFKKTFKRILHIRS

`CC(=O)Nc1ccc(OCCCN2CCC(c3noc4cc(F)ccc34)CC2)cc1`: the figures for the AUC in [1] and in [19] were 931.48 ng·h/mL and 9638.27 ng·h/mL, respectively. Also, in data set [2], the CL/F (as a rule, the apparent clearance, not corrected for the fraction that reaches the circulation) was found to be 3.22 mL/h. Besides, the pKi (commonly the negative decadic logarithm of the Ki, by convention in mol/L) at D(2) dopamine receptor was 8.68; in [5], 7.79; in data set [6], 7.89; in data set [9], 8.46; in data set [13], 8.11; at Histamine H1 receptor, 5.67. Also, in the data set on Rattus norvegicus [3], the outcome was Active. The pIC50 (in general, the negative decadic logarithm of the IC50, by convention in mol/L) in data set [4] is 5.53. The median effective dose (ED50) (in general, the dose that gives a 50% effect, or the effect in half of the subjects) in the data set with Mus musculus [7] was found to be 0.19 mg/kg; in the data set with Rattus norvegicus [17] (1.5 h), 0.28 mg/kg; in the data set with Mus musculus [18], 0.22 mg/kg; in data set [20] it was 25.2 mg/kg. The compound also returned a F in [8] of 31.04%. The AUC(0-t) – broadly, the area under the concentration-time curve up to a stated or last time point – in data set [10] was 9490 ng·h/mL; in data set [14] it was 879 ng·h/mL. For the same compound, the concentration in [11] peaked (Cmax) at 745 ng/mL. The selectivity ratio in data set [12] was found to be 133. Besides, the half-life (commonly how long it takes for the measured level to halve) in data set [15] was 221 min. For the same compound, the Tmax (commonly the time from dosing to the highest level) in data set [16] is 7 h. Besides, the Activity entry with Rattus norvegicus [17] and in the data set on Mus musculus [18] was “Dose-dependent effect” each time.
